The subject of one assay is Osteoclast. The assay is described as follows: Increase in osteoclast formation in mouse primary osteoclast cocultured cells. The class given is functional, cell-based. The procedure, abridged:
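Tibial marrow cells (1.5×10^5/well) from 5–8-wk male ddY mice were cocultured with primary calvarial cells (3×10^3/well) from newborn ddY mice. Culture was 7 days in α-MEM with 10% FBS and compound at 10^-8 to 10^-12 M, with medium renewed on day 3. Cells were formaldehyde-fixed and TRAP-stained, and TRAP-positive cells with ≥3 nuclei counted microscopically as osteoclasts.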

Assay [1] concerns the target T1, Vitamin D3 receptor (Rattus norvegicus) (UniProt P13053).
T1 sequence (whole entry): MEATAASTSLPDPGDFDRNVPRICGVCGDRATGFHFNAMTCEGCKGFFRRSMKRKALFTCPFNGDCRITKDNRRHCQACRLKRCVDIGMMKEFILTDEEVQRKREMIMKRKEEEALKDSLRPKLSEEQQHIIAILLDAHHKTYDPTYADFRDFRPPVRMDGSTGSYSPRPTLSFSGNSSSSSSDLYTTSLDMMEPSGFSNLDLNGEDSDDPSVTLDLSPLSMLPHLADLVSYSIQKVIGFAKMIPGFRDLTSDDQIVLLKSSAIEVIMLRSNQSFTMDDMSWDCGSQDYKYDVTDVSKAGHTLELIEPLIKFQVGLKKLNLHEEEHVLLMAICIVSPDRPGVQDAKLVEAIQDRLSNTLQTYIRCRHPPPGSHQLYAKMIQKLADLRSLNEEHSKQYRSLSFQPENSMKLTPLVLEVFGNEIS
The assay is described as follows: Displacement of [3H]1-alpha,25-(OH)2D3 from rat recombinant VDR ligand-binding domain relative to 1-alpha,25-(OH)2D3. The procedure, abridged: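 His-tagged rat VDR LBD (aa 115–423) was expressed in E. coli and the sonicated lysate diluted ~1000-fold in 50 mM Tris pH 7.5 (100 mM KCl, 5 mM DTT, 0.5% CHAPS, 100 µg/ml BSA). It was incubated with [3H]-1α,25-(OH)2D3 (~5000 dpm) at 4 °C for 18 h. Free ligand was removed with dextran-coated charcoal (30 min, 4 °C) and centrifugation, and the supernatant counted. At least two runs, in duplicate.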
A general note: In a radioligand displacement assay an active substance lowers the binding of a labelled ligand.

In assay [2] the target is Vitamin D3 receptor (Homo sapiens) (UniProt P11473). The assay is described as follows: Activity at human VDR assessed as transcriptional activation in COS cells after 24 hrs by luciferase reporter gene assay relative to 1-alpha,25-(OH)2D3. A general note: Reporter assays use an easily measured gene product as a stand-in for the process of interest.

Molecules are shown by their SMILES.

From ChEMBL document CHEMBL1143124, “Synthesis and structure-activity relationships of 16-ene-22-thia-1alpha,25-dihydroxy-26,27-dimethyl-19-norvitamin D3 analogs having side chains of different sizes” (Bioorg Med Chem, 2008) come the findings set out here.

Take `CCC(O)(CC)CCCS[C@H](C)C1=CCC2/C(=C/C=C3C[C@@H](O)C[C@H](O)C3)CCC[C@]12C` (stereo not given in full): the values for the Activity entry (with Osteoclast; in assay [1]; in assay [2]) were “Dose-dependent effect”, 8% and 20%, respectively.
For `CCC(O)(CC)CS[C@@H](C)C1=CCC2/C(=C/C=C3C[C@@H](O)C[C@H](O)C3)CCC[C@]12C` (stereo not given in full), in that order: “Dose-dependent effect”, 60% and 104%.
The corresponding values for `CCC(O)(CC)CCS[C@H](C)C1=CCC2/C(=C/C=C3C[C@@H](O)C[C@H](O)C3)CCC[C@]12C` (stereo not given in full) are “Dose-dependent effect”, 4% and 27%.
Turning to `CCC(O)(CC)CS[C@H](C)C1=CCC2/C(=C/C=C3C[C@@H](O)C[C@H](O)C3)CCC[C@]12C` (stereo not given in full), the Activity result is “Dose-dependent effect” in the assay with Osteoclast, 6% in assay [1] and 9% in assay [2].
For `CCC(O)(CC)CCS[C@@H](C)C1=CCC2/C(=C/C=C3C[C@@H](O)C[C@H](O)C3)CCC[C@]12C` (stereo not given in full), in that order: “Dose-dependent effect”, 100% and 2000%.
For `CCC(O)(CC)CCCS[C@@H](C)C1=CCC2/C(=C/C=C3C[C@@H](O)C[C@H](O)C3)CCC[C@]12C` (stereo not given in full), in that order: “Dose-dependent effect”, 100% and 2000%.
For the compound `CCC(O)(CC)CCCCCS[C@@H](C)C1=CCC2/C(=C/C=C3C[C@@H](O)C[C@H](O)C3)CCC[C@]12C` (stereo not given in full), in assay [2], the Activity was 2%.
On the same count and under the same terms, for `CCC(O)(CC)CCCCS[C@@H](C)C1=CCC2/C(=C/C=C3C[C@@H](O)C[C@H](O)C3)CCC[C@]12C` (stereo not given in full) the value was 1%.
